Values after ≈ are worked out from the molar mass of the structure shown. Active and inactive are the calls of the source. The rule behind the calls is not given here.
What was measured:
Candida albicans [1] = assay: Antifungal activity against itraconazole and fluconazole resistant Candida albicans ATCC 90819 after 48 hrs by broth dilution method; assay type: functional; conditions: for MIC: Candida albicans, ATCC 90819, 48 h
Outline: (§1)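 CLSI M27-A3 broth microdilution with minor modifications. Overnight YPD culture grown at 35 °C, 200 rpm, adjusted to OD600 0.12, diluted in RPMI 1640 buffered to pH 7.0 with 0.165 M MOPS to a final 1–2 × 10^3 CFU/mL. Test compounds at 0.015–31.3 µg/mL, 48 h at 35 °C, DMSO <1.25%. […] Triplicate.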

Candida parapsilosis [2] = assay: Antifungal activity against Candida parapsilosis ATCC 22019 after 48 hrs by broth dilution method; assay type: functional; conditions: for MIC: Lodderomyces parapsilosis, ATCC 22019, 48 h
[3] = Aqueous solubility of the compound; assay type: physicochemical; conditions: buffer
Nakaseomyces glabratus = assay: Antifungal activity against Candida glabrata ATCC 2001 after 48 hrs by broth dilution method; assay type: functional, CBS 138; conditions: for MIC: Nakaseomyces glabratus, CBS 138, 48 h
Candida albicans [4] = assay: Antifungal activity against itraconazole and fluconazole susceptible Candida albicans ATCC MYA-2310 after 48 hrs by broth dilution method; assay type: functional
[5] = Solubility of the compound in DMSO; assay type: physicochemical
Pichia kudriavzevii = assay: Antifungal activity against Candida krusei ATCC 6258 after 48 hrs by broth dilution method; assay type: functional; conditions: for MIC: Pichia kudriavzevii, ATCC 6258, 48 h
Outline: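 Yeasts tested per CLSI M27-A3 with minor changes. An overnight YPD culture (35 °C, 200 rpm) was adjusted to OD600 0.12 and diluted in MOPS-buffered RPMI 1640 (pH 7.0) to a final 1–2 × 10^3 CFU/mL. Compounds 0.015–31.3 µg/mL, DMSO <1.25%.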

Candida albicans [6] = assay: Antifungal activity against itraconazole and fluconazole susceptible Candida albicans ATCC MYA-2876 after 48 hrs by broth dilution method; assay type: functional
Candida albicans [7] = assay: Inhibition of 14alpha-demethylase in Candida albicans ATCC 10231 assessed as ergosterol levels at […] by GC-MS analysis; design: scale not given: the % may be the effect or the level left
Candida albicans [8] = assay: Antifungal activity against Candida albicans ATCC 64124 after 48 hrs by broth dilution method; assay type: functional; outline: as §1
Candida albicans [9] = assay: Inhibition of 14alpha-demethylase in Candida albicans ATCC 10231 assessed as 14alpha-methyl ergosta-8,24(28)-dien-3beta,6alpha-diol levels at […] by GC-MS analysis; design: scale not given: the % may be the effect or the level left
Candida albicans [10] = assay: Antifungal activity against Candida albicans ATCC 10231 at 7.8 ug/mL incubated for 1 hr by propidium iodide staining-based fluorescence microscopic method; assay type: functional
Outline: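 C. albicans ATCC 10231 grown overnight in YPD broth at 35 °C with shaking at 200 rpm, then transferred to RPMI 1640. Cells were exposed to drug and stained with propidium iodide, which enters only cells with compromised membranes. Uptake was judged by fluorescence microscopy against an untreated control.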

Candida albicans [11] = assay: Ratio of MIC80 for voriconazole resistant Candida albicans ATCC 64124 sessile cells to MIC for voriconazole resistant Candida albicans ATCC 64124; assay type: functional
Aspergillus flavus = assay: Antifungal activity against Aspergillus flavus ATCC MYA-3631 after 48 hrs by broth dilution method; assay type: functional; conditions: ATCC MYA-3631, 48 h
Aspergillus nidulans [12] = assay: Antifungal activity against Aspergillus nidulans ATCC 38163 after 48 hrs by broth dilution method; assay type: functional; conditions: Aspergillus nidulans, ATCC 38163, 48 h
Outline: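 A. nidulans run per CLSI M38-A2. PDA spores were filtered through glass wool and counted by hemocytometer. Test range 0.03–31.3 µg/mL in MOPS-buffered RPMI 1640 (pH 7.0), final 5 × 10^5 CFU/mL.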

Candida parapsilosis [13] = assay: Antifungal activity against Candida parapsilosis ATCC 22019 after 48 hrs in the presence of 10% FBS by broth dilution method; assay type: functional; conditions: Lodderomyces parapsilosis, ATCC 22019, 48 h
Candida albicans [14] = assay: Antibiofilm activity against voriconazole resistant Candida albicans ATCC 64124 sessile cells incubated for 24 hrs by XTT reduction assay; assay type: functional; conditions: ATCC 64124, 24 h
Outline: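 Strain B grown overnight in YPD broth at 35 °C, diluted to OD600 0.1 (~10^6 CFU/mL), then grown statically for 24 h at 37 °C to form biofilm. Washed with PBS, then drug in RPMI 1640 at 0.12–62.5 µg/mL for 24 h at 37 °C. Read-out: XTT 0.5 mg/mL with menadione 1 µM, 2 h, A490. SMIC50/SMIC80 are 50%/80% decreases versus drug-free biofilm. Duplicate.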

Candida albicans [15] = assay: Antifungal activity against Candida albicans ATCC 10231 after 48 hrs by broth dilution method; assay type: functional; conditions: ATCC 10231, 48 h
Aspergillus nidulans [16] = assay: Antifungal activity against Aspergillus nidulans ATCC 38163 after 48 hrs in the presence of 10% FBS by broth dilution method; assay type: functional; conditions: ATCC 38163, 48 h
Candida albicans [17] = assay: Antifungal activity against Candida albicans ATCC 10231 after 48 hrs in the presence of 10% FBS by broth dilution method; assay type: functional; conditions: ATCC 10231, 48 h
Aspergillus terreus = assay: Antifungal activity against Aspergillus terreus ATCC MYA-3633 after 48 hrs by broth dilution method; assay type: functional; conditions: Aspergillus terreus, ATCC MYA-3633, 48 h
Outline: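 Molds tested per CLSI M38-A2. Spores were harvested from sporulating PDA cultures by filtering through glass wool and counted on a hemocytometer. Serial dilutions (0.03–31.3 µg/mL) were made in RPMI 1640 buffered to pH 7.0 with 0.165 M MOPS, final inoculum 5 × 10^5 CFU/mL.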

Candida albicans [18] = assay: Antifungal activity against itraconazole and fluconazole resistant Candida albicans ATCC MYA-1237 after 48 hrs by broth dilution method; assay type: functional; conditions: Candida albicans, ATCC MYA-1237, 48 h; outline: as §1
HEK293 = assay: Cytotoxicity against HEK293 cells up to 31 ug/ml after 24 hrs by resazurin-based fluorescence assay; assay type: cell-based; conditions: human, hek293, 24 h
Outline: (§2)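 Cells grown in DMEM with 10% FBS at 37 °C, 5% CO2, and seeded at 10000 (HEK-293) or 3000 (BEAS-2B, A549) per well. After 16 h, exposed 24 h to 0.13–31 µg/mL final in medium with 0.1–0.4% DMSO. Resazurin added for 6–10 h; fluorescence read at 560/590 nm and survival normalized to DMSO control after background subtraction. Triton X-100 12.5% v/v positive control; duplicate.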

Candida albicans [19] = assay: Antifungal activity against itraconazole and fluconazole resistant Candida albicans ATCC MYA-1003 after 48 hrs by broth dilution method; assay type: functional; conditions: Candida albicans, ATCC MYA-1003, 48 h; outline: as §1
Candida albicans [20] = assay: Ratio of MIC in presence of 10% FBS to MIC in absence of 10% FBS for Candida albicans ATCC 10231; assay type: functional
Outline: (§3)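 MIC broth dilution run in parallel in RPMI 1640 with or without 10% fetal bovine serum against C. albicans ATCC 10231, C. parapsilosis ATCC 22019 and A. nidulans ATCC 38163.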

BEAS-2B = assay: Cytotoxicity against human BEAS2B cells up to 31 ug/ml after 24 hrs by resazurin-based fluorescence assay; assay type: cell-based; outline: as §2
Candida parapsilosis [21] = assay: Ratio of MIC in presence of 10% FBS to MIC in absence of 10% FBS for Candida parapsilosis ATCC 22019; assay type: functional; outline: as §3
Aspergillus nidulans [22] = assay: Ratio of MIC in presence of 10% FBS to MIC in absence of 10% FBS for Aspergillus nidulans ATCC 38163; assay type: functional; outline: as §3
A549 = assay: Cytotoxicity against human A549 cells up to 31 ug/ml after 24 hrs by resazurin-based fluorescence assay; assay type: cell-based; conditions: a549, 24 h; outline: as §2

SMILES | solubility [3] | solubility [5] | MIC (Candida albicans [1]) [µM] | Ratio (Candida albicans [11]) | MIC (Candida parapsilosis [2]) [µM] | MIC (Aspergillus flavus) [µM] | MIC (Nakaseomyces glabratus) [µM] | MIC (Aspergillus nidulans [12]) [µM] | MIC (Candida parapsilosis [13]) [µg/mL] | MIC (Pichia kudriavzevii) [µM] | MIC50 (Candida albicans [14]) [µg/mL] | MIC80 (Candida albicans [14]) [µg/mL] | MIC (Candida albicans [15]) [µM] | MIC (Aspergillus nidulans [16]) [µg/mL] | MIC (Candida albicans [17]) [µg/mL] | MIC (Aspergillus terreus) [µM] | other results
OC(Cn1cncn1)(Cn1cncn1)c1ccc(F)cc1F [FLUCONAZOLE] | Soluble | Soluble | – | – | – | – | – | – | – | – | – | – | – | – | – | – | MIC=<50 (Candida albicans [1]): >408.1 µM; MIC=<50 (Candida parapsilosis [2]): 6.4 µM (≈ 1.96 µg/mL); MIC=<50 (Nakaseomyces glabratus): >102.2 µM; MIC=<50 (Candida albicans [4]): >408.1 µM; MIC=<50 (Pichia kudriavzevii): >102.2 µM; MIC=<50 (Candida albicans [6]): 50.9 µM (≈ 15.6 µg/mL); Activity (Candida albicans [7]): 95.9%; MIC=<50 (Candida albicans [8]): >408.1 µM; Activity (Candida albicans [9]): 4.1%; Activity (Candida albicans [10]): inactive
CCCCCCCCCCN1CCN(CC(O)(Cn2cncn2)c2ccc(Cl)cc2Cl)CC1 (stereo not given) | Soluble | Soluble | 7.9 (≈ 3.92 µg/mL) | 1 - 2 | 0.48 (≈ 0.238 µg/mL) | 7.9 (≈ 3.92 µg/mL) | 2 (≈ 0.993 µg/mL) | 7.9 (≈ 3.92 µg/mL) | 0.24 | 3.9 (≈ 1.94 µg/mL) | 15.6 (≈ 31.4 µM) | 31.3 (≈ 63 µM) | 3.9 (≈ 1.94 µg/mL) | 3.9 | 1.95 | 7.9 (≈ 3.92 µg/mL) | –
CCCCCCCCCCCCCCN1CCNCC1 | Soluble | Soluble | 6.9 (≈ 1.95 µg/mL) | 16 - 64 | 3.5 (≈ 0.989 µg/mL) | 3.5 (≈ 0.989 µg/mL) | 3.5 (≈ 0.989 µg/mL) | 3.5 (≈ 0.989 µg/mL) | 7.8 | 3.5 (≈ 0.989 µg/mL) | 15.6 (≈ 55.2 µM) | 62.5 (≈ 221 µM) | 3.5 (≈ 0.989 µg/mL) | 7.8 | 7.8 | 3.5 (≈ 0.989 µg/mL) | MIC (Candida albicans [18]): 6.9 µM (≈ 1.95 µg/mL); Activity (HEK293): Toxic; MIC (Candida albicans [4]; Candida albicans, ATCC MYA-2310, 48 h): 3.5 µM (≈ 0.989 µg/mL); MIC (Candida albicans [19]): 6.9 µM (≈ 1.95 µg/mL); Ratio (Candida albicans [20]): 2 - 8; Activity (BEAS-2B): Toxic; MIC (Candida albicans [6]; Candida albicans, ATCC MYA-2876, 48 h): 3.5 µM (≈ 0.989 µg/mL); Ratio (Candida parapsilosis [21]): 2 - 8; Ratio (Aspergillus nidulans [22]): 2 - 8; MIC (Candida albicans [8]; Candida albicans, ATCC 64124, 48 h): 3.5 µM (≈ 0.989 µg/mL); Activity (A549): Toxic

— ChEMBL document CHEMBL4024783, “Alkylated Piperazines and Piperazine-Azole Hybrids as Antifungal Agents” (J Med Chem, 2018)
